The list is not random: actives were taken first. Their share in the collection is about 29%.
CYP2C9 inh = blockers of cytochrome P450 2C9 activity – biochemical, luminescence, ADME assay, primary screen; CYP2C9 Supersomes, luciferin-H conversion; inhibition, % at 5 µM; actives 20% (n = 96,000);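 active = blocking of liver enzyme CYP2C9 beyond about 50% at 5 µM, limit read from the data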
Target sequence (P11712 whole entry, looked up): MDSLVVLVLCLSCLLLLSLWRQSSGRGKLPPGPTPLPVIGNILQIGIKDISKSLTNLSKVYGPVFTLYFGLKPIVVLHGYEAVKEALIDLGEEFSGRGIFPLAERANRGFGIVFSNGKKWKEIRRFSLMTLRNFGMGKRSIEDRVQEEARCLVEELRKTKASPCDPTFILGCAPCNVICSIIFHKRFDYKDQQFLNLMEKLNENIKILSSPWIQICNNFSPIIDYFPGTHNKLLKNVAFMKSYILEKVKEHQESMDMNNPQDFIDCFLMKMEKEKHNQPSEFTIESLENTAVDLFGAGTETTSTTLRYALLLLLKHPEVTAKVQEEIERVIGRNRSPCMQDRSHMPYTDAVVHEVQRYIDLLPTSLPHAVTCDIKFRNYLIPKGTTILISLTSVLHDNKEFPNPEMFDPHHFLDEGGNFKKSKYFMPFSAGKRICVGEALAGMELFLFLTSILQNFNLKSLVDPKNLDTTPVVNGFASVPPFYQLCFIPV
CYP2C19 inhib = blockers of cytochrome P450 2C19 activity – biochemical, luminescence, ADME assay, primary screen. P33261. actives 21% (n = 96,000). CYP2C19 Supersomes, luciferin-H EGE luminescence, 30 min. AID 778, 2007. inhibition, % at 5 µM;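 active = CYP2C19 inhibition above a set limit at 5 µM in the primary screen, cut at about 50% in these data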;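 note: plate controls were negative control wells for no effect and 2.5 mM tranylcypromine positive control for full effect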
Ecoli WT expand = growth inhibitors of wild-type E. coli, primary screen, strain BW25113, expanded library, OD600; OD600 absorbance; growth inhibition, % at 100 µM; actives 0.15% (n = 98,000); AID 710, 2007;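 active = growth inhibition above about 50% at one test dose, limit read from the data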;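 note: growth measured after 20 h incubation at 37 °C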
Ecoli tolC = growth inhibitors of E. coli tolC mutant, primary screen, strain BW25113 ΔtolC::kan, 384-well. OD615. growth inhibition, % at 10 µM (by protocol). actives 2.2% (n = 65,000). AID 573, 2007;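 active = growth inhibition at or above a cutoff equal to the mean over every tested compound plus 3 SD, cut at about 60% in these data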;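 note: growth measured after 20 h incubation at 37 °C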
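Test system: E. coli BW25113 ΔtolC::kan bacteria | Medium: Kanamycin-containing LB broth (50 µg/mL) | Dosing: One dose of 10 µM final | Times: 20 h incubation with compound, 37 °C | Detection: Optical density read at 615 nm | Read-out basis: Percent growth inhibition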
CYP2C9 activ = human CYP2C9 activators, primary screen, biochemical, luminescence | recombinant CYP2C9, luciferin-H conversion; active compounds read high; factor 1 = untreated enzyme, 0 = blocked | Cytochrome P450 2C9 (Homo sapiens), P11712 | actives 1.4% (n = 96,000) | AID 1024, 2008 | activation factor at 5 µM;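 active = activation factor of 2 or more for CYP2C9 at a 5 µM dose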;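 note: 0 = sulfaphenazole-blocked wells and 1 = vehicle-only wells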
CYP2C19 activ = human CYP2C19 activators, primary screen, biochemical, luminescence | Cytochrome P450 2C19 (Homo sapiens), P33261 | 96,000 tested, under 10 active | activation factor at 5 µM | recombinant CYP2C19, luciferin-H EGE luminescence; active compounds read high; 0 = fully inhibited enzyme, 1 = untreated enzyme;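 active = activation factor of at least 2 at 5 µM in the primary screen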;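 note: 0 = wells with 2.5 mM tranylcypromine and 1 = vehicle-only wells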
* = called active by the depositor; nt = not tested or not shown.

SMILES	CYP2C9 inh	CYP2C19 inhib	Ecoli WT expand	Ecoli tolC	CYP2C9 activ	CYP2C19 activ
COc1ccc(NC2=NCC(=O)N2c2ccccc2F)cc1	-16.7	6.0	-3.0	nt	1.2	0.9
CN1C(=O)/C(=C2/C=Cc3ccccc3N2CCCS(=O)(=O)O)SC1=S	53.1*	23.3	3.0	-13.2	0.5	0.8
COc1ccc(CNc2nc3nc(-c4ccccc4)cc(=O)n3[nH]2)cc1OC	-2.4	-10.4	-9.0	-15.1	1	1.1
COc1ccc(OC)c(NC(=O)COC(=O)c2ccc(-n3cnnn3)cc2)c1	21.4	63.3*	-5.0	-0.7	0.8	0.4
CCCCCCN1CC(O)=C(c2nc3ccccc3[nH]2)C1=N	89.9*	58.8*	-4.0	2.3	0.1	0.4
CC(=O)C(Sc1nn(C)c(=S)s1)C(=O)Nc1ccccc1 (stereo unspecified)	96.0*	20.0	0.0	34.0	0	0.8
C=CCOc1ccccc1CN1CCSCC1	9.8	71.1*	2.0	-5.6	0.9	0.3
CCOC(=O)c1cccc(NC(=O)Cn2cc3c(n2)CCC(C)C3)c1 (stereo unspecified)	75.4*	29.2	3.0	5.5	0.2	0.7
COc1ccc(-c2cc(C(=O)OCC(=O)N(C)C)c3ccccc3n2)cc1	71.6*	88.0*	-3.0	15.7	0.3	0.1
O=S(=O)(Cc1ccccc1)N1CCCC(c2nc(-c3ccc(F)cc3)no2)C1 (stereo unspecified)	10.4	19.8	-4.0	-15.6	0.9	0.8
CCOC(=O)c1sc(NC(=O)CSc2nnnn2-c2ccc(C)cc2)c(C(=O)OCC)c1C	80.1*	48.2	-15.0	-7.2	0.2	0.5
Cc1ccc2c(c1)N(C(C)C(=O)NCCc1ccccc1)C(=O)CO2 (stereo unspecified)	33.5	97.2*	3.0	-0.6	0.7	0
CN(C)S(=O)(=O)c1ccc2nc(NC(=O)c3cccs3)sc2c1	37.7	0.4	-6.0	nt	0.6	1
O=C(O)Cc1ccc2c(c1)N(S(=O)(=O)c1cccc(C(F)(F)F)c1)CC(C(=O)O)O2 (stereo unspecified)	3.2	0.8	-4.0	nt	1	1
Cc1cnc(C(=O)Nc2ccccc2-c2ccc(C)o2)cn1	88.9*	-4.1	-6.0	6.2	0.1	1
Cc1ccc(OCCSc2nnc(-c3ccncc3)n2C)cc1	42.9	92.7*	1.0	-14.4	0.6	0.1
COCC(C)NC(=O)c1noc2c1CCc1cc(OC)ccc1-2 (stereo unspecified)	-36.1	1.6	-9.0	-3.7	1.4	1
CCCn1nnc(NC(=O)c2cccc(OCc3ccccc3)c2)n1	60.9*	47.1	-2.0	nt	0.4	0.5
COc1cccc(C2=CC(c3cccs3)n3nnnc3N2)c1 (stereo unspecified)	40.1	38.1	3.0	nt	0.6	0.6
CCCCCCSc1nc(O)c(C2OC(=O)c3c2ccc(OC)c3OC)c(=O)n1-c1ccccc1 (stereo unspecified)	39.3	9.6	-2.0	nt	0.6	0.9
CC(C)COC(=O)NCCOC(=O)Nc1cccc(Cl)c1	80.3*	95.2*	25.0	89.0*	0.2	0
CCSc1nc(N)nc(-c2cccs2)c1C#N	71.8*	37.1	6.0	nt	0.3	0.6
COCCNC(=O)CNS(=O)(=O)c1ccc2nc(C)sc2c1	-5.2	-4.7	11.0	-14.0	1.1	1
Cc1ccccc1NC1=C(C(=O)c2ccccc2)N(C)S(=O)(=O)c2ccccc21	63.0*	56.2*	-23.0	nt	0.4	0.4
Cc1ccc(NC(=O)C2CCN(S(=O)(=O)c3cnc[nH]3)CC2)nc1	32.2	6.7	-1.0	-13.7	0.7	0.9
SMILES	CYP2C9 inh	CYP2C19 inhib	Ecoli WT expand	Ecoli tolC	CYP2C9 activ	CYP2C19 activ
O=C(CSc1ccc2nnc(-c3ccccn3)n2n1)Nc1ccc2c(c1)OCO2	30.6	2.3	-3.0	-8.5	0.7	1
c1ccc(-c2c[nH]c3[n+]2CCCCC3)cc1	-4.2	54.9*	10.0	nt	1	0.5
CC(C)(C)c1ccc(OCC(=O)NCc2ccco2)cc1	31.0	15.0	-1.0	21.6	0.7	0.8
O=C(NCc1ccccn1)Nc1ccc(Cl)c(Cl)c1	nt	nt	11.0	35.7	nt	nt
COC(=O)Nc1ccc(S(=O)(=O)N2c3ccccc3CCC2C)cc1 (stereo unspecified)	38.8	26.9	4.0	21.3	0.6	0.7
O=C(NCCc1ccc(Cl)cc1)C1CCN(S(=O)(=O)c2cccc3nonc23)CC1	-150.9	26.0	-13.0	8.9	2.5*	0.7
COc1cccc(C(C#N)N2N=C(C)CC2(C)C)c1O (stereo unspecified)	6.5	nt	5.0	nt	0.9	nt
COc1cc(C(=O)NCCCCCC(=O)O)cc(OC)c1OC	35.1	7.6	0.0	-11.8	0.6	0.9
CCCN1C(=O)C(O)(C2CC(=O)CC(C)(C)O2)c2ccccc21 (stereo unspecified)	-30.2	15.0	4.0	-9.9	1.3	0.8
CC1Cc2ccccc2N1C(=O)C1CCCN(S(=O)(=O)c2cccc3cccnc23)C1 (stereo unspecified)	26.8	78.3*	2.0	34.6	0.7	0.2
COc1cccc(C2/C(=C(\O)c3c(C)nc4c(C)cccn34)C(=O)C(=O)N2CCCN(C)C)c1OC (stereo unspecified)	-1.3	-4.3	nt	-31.2	1	1
Cc1oc(C(C)(C)C)cc1C(=O)Nc1cccc(C(=O)O)c1	60.2*	-5.3	2.0	nt	0.4	1.1
COC(=O)c1nc2ccc(C)cn2c1F	13.3	3.5	13.0	nt	0.9	1
Cc1ccc(C)c(-n2nnnc2Sc2nnnn2-c2ccccc2)c1	nt	nt	-16.0	7.5	nt	nt
O=C(NCc1ccncc1)c1ccc(Br)o1	28.3	13.9	-3.0	-0.6	0.7	0.9
CCc1cccc(NC(=O)c2ccc(NS(=O)(=O)c3c(C)noc3C)cc2)c1	51.2*	6.6	14.0	76.8*	0.5	0.9
N#Cc1c(C(F)(F)F)cc(-c2ccc(Cl)c(Cl)c2)nc1SCCN1CCOCC1	-4.1	-13.6	-23.0	nt	1	1.1
Cc1cc(C(=O)OCC(=O)Nc2cc(S(=O)(=O)N3CCOCC3)ccc2Cl)c(C)o1	79.6*	51.8*	-12.0	nt	0.2	0.5
CCOC(=O)N1CCN(CC(O)COCCC23CC4CC(CC(C4)C2)C3)CC1 (stereo unspecified)	4.5	22.3	9.0	nt	1	0.8
COc1ccc(Cl)cc1C(=O)Nc1ccccc1N1CCN(C(=O)C(C)C)CC1	68.5*	67.5*	-11.0	10.5	0.3	0.3
CCOC(=O)N1CCN(C(=O)c2oc3ccc(S(=O)(=O)N4CCOCC4)cc3c2C)CC1	75.1*	55.0*	8.0	-1.0	0.2	0.4

Screens: PubChem, several laboratories
